Here are results for 13 molecules from ChEMBL document CHEMBL1152271, “Interrogating the bioactive pharmacophore of the latrunculin chemotype by investigating the metabolites of two taxonomically unrelated sponges” (J Med Chem, 2008).

The source made the active and inactive calls. The calls are words filed in the database; no cut-off is given here.

Assay [1] concerns A10. The experiment in a line: Disruption of microfilament in rat A10 cells at 5 uM after 18 hrs using DAPI staining by fluorescence microscopy.
The subject of the next assay is HCT-116. As to the kind of experiment: Cytotoxicity against human HCT116 cells after 3 days by trypan blue assay. Format: functional, cell-based. Particulars: HCT-116, 72 h.
Assay [2] has as its system MDA-MB-435. The experiment in a line: Cytotoxicity against human MDA-MB-435 cells 48 hrs by SRB assay. Particulars: MDA-MB-435, 48 h. The format is functional, cell-based. Background: The SRB assay estimates cell density from bound dye.
Assay [3] relates to MDA-MB-435. The experiment in a line: Ratio of IC50 for human MDA-MB-435 cells to IC50 for human HCT116 cells. The format is functional.
Assay [4] has as its system MC-38. As to the kind of experiment: Cytotoxicity against mouse Colon 38 cells at 1.1 uM by disk diffusion soft agar colony formation assay. Format: functional. The settings on record: read-out: IZ. Summed up: (§1)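 Disk diffusion soft-agar colony formation assay with murine colon 38 cells. The compound is adsorbed onto a disk at a concentration similar to the other compounds tested. The read-out is the zone of inhibition (Z), recorded in mm.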
In general terms: A growth-free zone around the sample is the usual read-out of agar diffusion tests.

For assay [5], the system named is MC-38. The experiment in a line: Cytotoxicity against mouse Colon 38 cells at 5.1 uM by disk diffusion soft agar colony formation assay. Particulars: read-out: IZ. Format: functional. In short, it runs like this: (§2)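 Soft agar disk diffusion colony formation assay with murine colon 38 cells, run alongside murine L1210 and CFU-GM. Compound adsorbed onto a disk at similar loadings across compounds. Read-out is the zone of inhibition (Z) in mm. Full method described previously.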

In assay [6] the test system is MC-38. The experiment in a line: Cytotoxicity against mouse Colon 38 cells at 1.9 uM by disk diffusion soft agar colony formation assay. The format is functional. The settings on record: read-out: IZ. In short, it runs like this:
as §2

Assay [7] concerns A10. The experiment in a line: Disruption of microfilament in rat A10 cells at 9 uM after 18 hrs using DAPI staining by fluorescence microscopy. The format is functional, cell-based.
The subject of assay [8] is MC-38. As to the kind of experiment: Cytotoxicity against mouse Colon 38 cells at 4.0 uM by disk diffusion soft agar colony formation assay. The format is functional. The settings on record: read-out: IZ. In short, it runs like this:
as §1

Assay [9] concerns MC-38. The experiment in a line: Cytotoxicity against mouse Colon 38 cells at 3.5 uM by disk diffusion soft agar colony formation assay. Format: functional. Particulars: read-out: IZ. In short, it runs like this: as §1

Regarding `C/C1=C/C(=O)O[C@@H](CC(O)[C@@H]2CSC(=O)N2)C[C@H](O)CC[C@H](C)/C=C\CC1` (some centres undefined) [LATRUNCULIN C], in the assay on A10 [1], the outcome was inactive. The IC50 – broadly, the concentration that inhibits the measured activity by half – in the assay on HCT-116 was above 100 µM; with MDA-MB-435 [2], 34.3 µM. Besides, the “Ratio IC50” value with MDA-MB-435 [3] is listed as below 0.3.

On to `C/C1=C/C(=O)O[C@@H]2C[C@@H](CC[C@H](C)/C=C\[C@H](O)[C@@H](O)CC1)O[C@@](O)([C@@H]1CSC(=O)N1)C2` [LATRUNCULOL A], for which the outcome in the assay on A10 [1] was Active. Further, the IC50 in the assay on HCT-116 came out at 0.48 µM; in the assay on MDA-MB-435 [2], 2.1 µM. In addition, the zone of inhibition at 1.1 µM with MC-38 [4] was determined as 23.5 mm. In addition, the “Ratio IC50” value in the assay with MDA-MB-435 [3] is 4.4.

In the case of `C/C1=C/C(=O)O[C@@H]2C[C@@H](CC[C@H](C)/C=C\CC1)O[C@@](O)([C@@H]1CSC(=O)N1)C2` [LATRUNCULIN B], the outcome in the assay with A10 [1] was Active. Besides, the IC50 in the assay with HCT-116 was found to be 7.1 µM; with MDA-MB-435 [2], 4.8 µM. Moreover, the zone of inhibition at 5.1 µM in the assay on MC-38 [5] was determined as 13 mm. In the assay with MDA-MB-435 [3], the “Ratio IC50” value came out at 0.7.

In the case of `CO[C@H]1/C=C\[C@@H](C)CC[C@@H]2C[C@H](C[C@](O)([C@@H]3CSC(=O)N3)O2)OC(=O)/C=C(/C)CC[C@@H]1O` [LATRUNCULOL B], in the assay with A10 [1], the outcome was Active. In addition, the IC50 in the assay with HCT-116 came out at 2.1 µM; in the assay on MDA-MB-435 [2] it was 4 µM. For the same molecule, the zone of inhibition at 1.1 µM in the assay on MC-38 [4] came to 19.5 mm. Also, the “Ratio IC50” value with MDA-MB-435 [3] is listed as 1.9.

For `C/C1=C/C(=O)O[C@@H]2C[C@@H](CC[C@H](C)/C=C\C=C\CC1)O[C@@](O)([C@@H]1CSC(=O)N1)C2` [LATRUNCULIN A], the outcome in the assay with A10 [1] was Active. Besides, the zone of inhibition at 1.9 µM in the assay on MC-38 [6] amounted to 9 mm. Besides, the IC50 in the assay with HCT-116 was found to be 1.1 µM; in the assay with MDA-MB-435 [2] it was 2.8 µM. Moreover, the “Ratio IC50” value in the assay with MDA-MB-435 [3] is 2.5.

For the molecule `C/C1=C/C(=O)O[C@@H]2C[C@@H](CC[C@H](C)C(=O)/C=C/C(O)CC1)O[C@@](O)([C@@H]1CSC(=O)N1)C2` (some centres undefined), the values for the IC50 in the assay with HCT-116 and in the assay on MDA-MB-435 [2] were above 53 µM and 30.5 µM, respectively. Besides, the outcome with A10 [7] was inactive. Moreover, the “Ratio IC50” value in the assay with MDA-MB-435 [3] is below 0.6.

`C/C(=C/C(=O)O)CC/C=C\[C@@H](C)CC[C@@H]1CC=CC(=O)O1` [LATRUNCULEIC ACID]: the outcome with A10 [1] was inactive. Moreover, the IC50 in the assay on HCT-116 came out at 48 µM; in the assay on MDA-MB-435 [2], 26.1 µM. The “Ratio IC50” value in the assay with MDA-MB-435 [3] amounted to 0.5.

For the molecule `C/C1=C/C(=O)O[C@@H]2C[C@@H](CC[C@H](C)/C=C\[C@@H]3OC(C)(C)O[C@H]3CC1)O[C@@](O)([C@@H]1CSC(=O)N1)C2`, the result with A10 [1] was Active. Besides, the zone of inhibition at 4 µM in the assay with MC-38 [8] was 21 mm. For the same molecule, the results for the IC50 with HCT-116 and with MDA-MB-435 [2] were 5.1 µM and 7.9 µM, respectively. Besides, the “Ratio IC50” value in the assay on MDA-MB-435 [3] is 1.5.

Regarding `C/C1=C/C(=O)O[C@@H]2C[C@@H](CC[C@H](C)/C=C\[C@H](O)[C@H](O)CC1)O[C@@](O)([C@@H]1CSC(=O)N1)C2` [LATRUNCULOL C], the outcome with A10 [1] was Active. For the same molecule, the results for the IC50 with HCT-116 and in the assay with MDA-MB-435 [2] were above 53 µM and 11.9 µM, respectively. In the assay on MDA-MB-435 [3], the “Ratio IC50” value is reported as below 0.2.

For `C/C1=C/C(=O)O[C@@H]2C[C@@H](CC[C@H](C)/C=C\CC(=O)CC1)O[C@@](O)([C@@H]1CSC(=O)N1)C2` [LATRUNCULONE B], in the assay on A10 [1], the outcome was Active. Moreover, the results for the IC50 with HCT-116 and in the assay on MDA-MB-435 [2] were 0.92 µM and 1 µM, respectively. Moreover, in the assay with MC-38 [4], the zone of inhibition at 1.1 µM was 19.5 mm. For the same molecule, the “Ratio IC50” value in the assay with MDA-MB-435 [3] worked out at 1.1.

For `CO[C@]1([C@@H]2CSC(=O)N2)C[C@H]2C[C@@H](CC[C@H](C)/C=C\CC/C(C)=C\C(=O)O2)O1` [15-METHOXYLATRUNCULIN B], in the assay with A10 [1], the result was inactive. The IC50 with HCT-116 was determined as 49 µM; with MDA-MB-435 [2] it was 29.7 µM. The “Ratio IC50” value in the assay on MDA-MB-435 [3] was found to be 0.6.

Consider `C/C1=C/C(=O)O[C@@H]2C[C@@H](CC[C@H](C)/C=C\CC1)O[C@@](O)([C@H]1CSC(=O)N1)C2` [16-EPI-LATRUNCULIN B], for which the outcome in the assay with A10 [1] was Active. Further, the IC50 with HCT-116 turned out to be 38 µM; with MDA-MB-435 [2] it was 17 µM. For the same molecule, the “Ratio IC50” value with MDA-MB-435 [3] is given as 0.5.

For `C/C1=C/C(=O)O[C@@H]2C[C@@H](CC[C@H](C)/C=C\[C@H](O)[C@@H](O)CC1)O[C@@](O)([C@H]1CSC(=O)N1)C2` [18-EPI-LATRUNCULOL A], the result in the assay on A10 [1] was inactive. For the same molecule, in the assay with MC-38 [9], the zone of inhibition at 3.5 µM stood at 17 mm. In addition, the IC50 was 5.5 µM with HCT-116 and above 50 µM in the assay on MDA-MB-435 [2]. In addition, the “Ratio IC50” value with MDA-MB-435 [3] is above 9.1.
